Test results: PMC6335142 (Korean Journal for Food Science of Animal Resources, 2018)
Marks after values point to notes of the source that are not given here. Where no end group is shown, it is not given here.

Tests used:
[1] = Oxygen radical absorbance capacity; format: biochemical
Summary of the method: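 Sample or trolox standard mixed with 80 nM fluorescein and held 15 min at 37℃, then 150 mM AAPH added. Fluorescence (ex 480, em 520 nm) recorded every minute at 37℃. Net AUC was converted through a trolox regression and reported as μmol trolox equivalent. RP-HPLC fractions (C18, 0–40% acetonitrile in 0.1% TFA, 215 nm) were lyophilized and taken up in 75 mM phosphate buffer. Values given as means and SEM with Tukey test.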

[2] = system: ERK, JNK and p38 MAP kinase; experiment: Western blot of MAP kinase; format: cell-based, human; details: 24 h, HCT116 cells
Summary of the method: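 HCT116 cells seeded at 2×10^5 cells/well, incubated overnight at 37℃, then given peptide at varying concentrations for 24 h. Cells washed in dPBS and lysed on ice in pH 8.0 NaCl/Tris/NP40 buffer with protease inhibitors. 15 μg protein run on 10% SDS-PAGE and blotted to PVDF, blocked in 5% BSA. Blots probed overnight at 4℃ with total and phospho ERK, JNK, p38 and β-actin antibodies (1:200), then HRP secondary. Detection by ECL chemiluminescence.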

HCT116 cells = experiment: MTT cell viability / proliferation assay in HCT116 cells; format: cell-based, human; details: 24 h
Summary of the method: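 HCT116 cells grown in RPMI1640 with 10% FBS and 1% antibiotics at 37℃, 5% CO2, then seeded at 2×10^4 cells/well and left 24 h. Peptide added at 0–250 μg/mL for 24 h. MTT was added to a final 0.5 mg/mL for 4 h, and the formazan was dissolved in DMSO and read at 540 nm. Data given as means and SEM, with GLM ANOVA and Tukey test, p<0.05.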

CCCCSVQK (cysteine pairing not given here) [P3]
ORAC value of RP-HPLC fraction ([1]; each 2-mL fraction lyophilized and re-dissolved in 0.5 mL 75 mM phosphate buffer): 94.21 μmol of TE | ORAC ([1]; fluorescein 80 nM, AAPH 150 mM, 37℃, trolox standard, means, SEM 4.662): 202.66^a µM TE/g of dry matter | p38 phosphorylation ([2]; 0, 50, 100 and 250 μg/mL): significantly phosphorylated by P3 with dose dependent | ERK phosphorylation ([2]; 50 μg/mL): activated | JNK phosphorylation ([2]; 100 and 250 μg/mL): significantly activated | Growth of HCT116 cells (HCT116 cells; 0–250 μg/mL): inhibited the growth of HCT116 cells in a dose-dependent manner | Inhibition of HCT116 cell proliferation (HCT116 cells; 250 μg/mL): 25.24% | Inhibition of HCT116 cells (as printed in results text) (HCT116 cells; 250 μg/mL, vs control): 74.76%
